According to ChEMBL document CHEMBL2169868, “Flavone-based novel antidiabetic and antidyslipidemic agents” (J Med Chem, 2012):
Activity calls are given as the source filed them. No cut-off for these calls is given here.

How the values were obtained:
Type in all cases: functional
[1] = tested on: Rattus norvegicus; assay: Antihyperlipidemic activity in Triton-induced dyslipidemic Wistar rat model assessed as reduction in phospholipid level at 100 mg/kg, po; parameters: scale not given: the % may be the effect or the level left
How it was run: (§1)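 Male Wistar rats, 8−10 weeks, about 160 g, fed normal pellet diet. Triton X-100 given at 400 mg/kg ip; compound given orally in 1% gum acacia. Retro-orbital blood taken 18 h after Triton and serum separated at 1500g for 10 min. TG and cholesterol measured by kit. Mean % change versus dyslipidemic control, 5 animals.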

[2] = tested on: Rattus norvegicus; assay: Antihyperlipidemic activity in Triton-induced dyslipidemic Wistar rat model assessed as reduction in cholesterol level at 100 mg/kg, po; parameters: scale not given: the % may be the effect or the level left; how it was run: as §1
[3] = tested on: Rattus norvegicus; assay: Antihyperlipidemic activity in Triton-induced dyslipidemic Wistar rat model assessed as reduction in triglyceride level at 100 mg/kg, po; parameters: scale not given: the % may be the effect or the level left; how it was run: as §1
[4] = tested on: Rattus norvegicus; assay: Antidiabetic activity in sucrose challenged streptozotocin-induced diabetic Sprague-Dawley rat model assessed as reduction in glucose levels at 100 mg/kg, po measured after 5 hrs
[5] = tested on: Rattus norvegicus; assay: Antidiabetic activity in sucrose challenged streptozotocin-induced diabetic Sprague-Dawley rat model assessed as reduction in glucose levels at 100 mg/kg, po measured after 24 hrs
[6] = tested on: Rattus norvegicus; assay: Antidiabetic activity in sucrose loaded Wistar rat model assessed as reduction in glucose levels at 100 mg/kg, po; parameters: scale not given: the % may be the effect or the level left

SMILES	Activity [1] [%]	Activity [2] [%]	Activity [3] [%]	Activity [4]	Activity [5]	Activity [6]
CC(C)(C)NCC(O)COc1ccc2c(=O)cc(-c3cc(O)cc(O)c3)oc2c1 (stereo unspecified)	4	17	16			
COc1cc(OC)cc(-c2cc(=O)c3ccc(OCC(O)CNC(C)C)cc3o2)c1 (stereo unspecified)	21	17	24	inactive	inactive	
O=c1cc(-c2cc(OCc3ccccc3)cc(OCc3ccccc3)c2)oc2cc(OCC(O)CN3CCN(c4ccccc4)CC3)ccc12 (stereo unspecified)	21	24	17	14.3%		
CC(C)NCC(O)COc1ccc2c(=O)cc(-c3cc(OCc4cc(Cl)cc(Cl)c4)cc(OCc4cc(Cl)cc(Cl)c4)c3)oc2c1 (stereo unspecified)	11.8	22.2	26	22.1%	16.2%	32.7%
Cc1ccc(COc2cc(OCc3ccc(C)cc3)cc(-c3cc(=O)c4ccc(OCC(O)CNC(C)C)cc4o3)c2)cc1 (stereo unspecified)	26.5	20.3	25.6	22.8%	11.9%	51.6%
Cc1ccc(COc2cc(OCc3ccc(C)cc3)cc(-c3cc(=O)c4ccc(OCC(O)CN(C(C)C)C(C)C)cc4o3)c2)cc1 (stereo unspecified)	4.67	10.1	12.1	12.2%	inactive	15.7%
CN(C)C(=N)NC(=N)N [METFORMIN]	6.2	4.2	5.9	24.3%	19.4%	22.1%
COc1cc(OC)cc(-c2cc(=O)c3ccc(OCC(O)CN4CCN(c5ccccc5)CC4)cc3o2)c1 (stereo unspecified)	12.8	14.3	17.3			inactive
Cc1ccc(COc2cc(OCc3ccc(C)cc3)cc(-c3cc(=O)c4ccc(OCC(O)CNC(C)(C)C)cc4o3)c2)cc1 (stereo unspecified)	16.2	11.2	12.8			13.6%
Cc1ccccc1COc1cc(OCc2ccccc2C)cc(-c2cc(=O)c3ccc(OCC(O)CNC(C)C)cc3o2)c1 (stereo unspecified)	24.1	13.5	26.2			4.65%
CC(C)NCC(O)COc1ccc2c(=O)cc(-c3cc(OCc4ccccc4Cl)cc(OCc4ccccc4Cl)c3)oc2c1 (stereo unspecified)	20.2	12.1	30.2	6.83%	inactive	12.6%
CC(C)(C)NCC(O)COc1ccc2c(=O)cc(-c3ccc(OCc4ccccc4)c(OCc4ccccc4)c3)oc2c1 (stereo unspecified)	12	23	16	11.8%	0.89%	15.9%
CC(C)(C)NCC(O)COc1ccc2c(=O)cc(-c3cc(OCc4ccccc4Cl)cc(OCc4ccccc4Cl)c3)oc2c1 (stereo unspecified)	11.3	12.5	18.7	7.48%	inactive	14.8%
COc1cc(-c2cc(=O)c3ccc(OCC(O)CNC(C)(C)C)cc3o2)cc(OC)c1OC (stereo unspecified)	26	24	28			inactive
COc1cc(OC)cc(-c2cc(=O)c3ccc(OCC(O)CNC(C)(C)C)cc3o2)c1 (stereo unspecified)	19	21	17	4.86%	2.36%	inactive
CC(C)NCC(O)COc1ccc2c(=O)cc(-c3cc(OCc4ccccc4)cc(OCc4ccccc4)c3)oc2c1 (stereo unspecified)	8	13	11	7.86%	2.23%	inactive
Cc1ccccc1COc1cc(OCc2ccccc2C)cc(-c2cc(=O)c3ccc(OCC(O)CNC(C)(C)C)cc3o2)c1 (stereo unspecified)	12.6	22.3	28.2	23.2%	17.2%	39.1%
CC(C)(C)NCC(O)COc1ccc2oc(-c3ccc(O)c(O)c3)cc(=O)c2c1 (stereo unspecified)	23	24	25	inactive	inactive	
CC(C)(C)NCC(O)COc1ccc2oc(-c3ccc(OCc4ccccc4)c(OCc4ccccc4)c3)cc(=O)c2c1 (stereo unspecified)	12	21	17		0.36%	21.8%
COc1ccc(-c2cc(=O)c3ccc(OCC(O)CNC(C)C)cc3o2)cc1OC (stereo unspecified)				13.8%	6.83%	23.9%
CC(C)(C)NCC(O)COc1ccc2c(=O)cc(-c3ccc(O)c(O)c3)oc2c1 (stereo unspecified)	23	21	25			inactive
CC(C)(C)NCC(O)COc1ccc2c(=O)cc(-c3cc(OCc4cc(Cl)cc(Cl)c4)cc(OCc4cc(Cl)cc(Cl)c4)c3)oc2c1 (stereo unspecified)	12.2	8.93	11.3	14.2%	inactive	25.9%
COc1cc(-c2cc(=O)c3ccc(OCC(O)CN4CCN(c5ccccc5)CC4)cc3o2)cc(OC)c1OC (stereo unspecified)	8	19	23	2.36%	0.24%	
CC(C)NCC(O)COc1ccc2c(=O)cc(-c3ccc(OCc4ccccc4)c(OCc4ccccc4)c3)oc2c1 (stereo unspecified)	5	16	14	12.4%	2.34%	17.9%
CC(C)NCC(O)COc1ccc2c(=O)cc(-c3ccc(O)c(O)c3)oc2c1 (stereo unspecified)	13	15	19			inactive
COc1cc(-c2cc(=O)c3ccc(OCC(O)CNC(C)C)cc3o2)cc(OC)c1OC (stereo unspecified)	16	18	19			20.7%
COc1ccc(-c2cc(=O)c3ccc(OCC(O)CN4CCN(c5ccccc5)CC4)cc3o2)cc1OC (stereo unspecified)	22	23	19	4.35%	2.34%	
Cc1ccc(COc2cc(OCc3ccc(C)cc3)cc(-c3cc(=O)c4ccc(OCC(O)CNCc5ccccc5)cc4o3)c2)cc1 (stereo unspecified)	20.8	16.5	27.2	26.2%	17.9%	32%
